Laboratory results as given in ChEMBL document CHEMBL5724801, “EUbOPEN Chemogenomics Library - Multiplex” (2024).
Where “and” joins values, the source holds several entries; their conditions need not be identical. Identical values can stand only once.

System: Fibroblast
Test: Multiplex assay against human fibroblast
Type: toxicity, cell-based
Outline: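 Live cells were stained at seeding with Hoechst33342, BioTracker Green Microtubule Cytoskeleton Dye, MitoTracker Red and Annexin V Alexa Fluor 680, then imaged on a CQ1 microscope at 37°C and 5% CO2 after compound addition. CellPathfinder machine-learning gating split cells into Hoechst high-intensity objects or normal cells. Normal cells were split into healthy, pyknosed or fragmented nuclei, and pyknosed cells into mitotic or apoptotic. Tubulin, mitochondrial-mass and membrane-permeability phenotypes are per cents of healthy-nucleus cells.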

[1] = 12 h, 1 µM, compound concentration 1 uM
[2] = 12 h, 10 µM, compound concentration 10 uM
[3] = 24 h, 1 µM, compound concentration 1 uM
[4] = 24 h, 10 µM, compound concentration 10 uM
[5] = 48 h, 1 µM, compound concentration 1 uM
[6] = 48 h, 10 µM, compound concentration 10 uM

## Cc1cnc(-c2cc(N3CCN(C(=O)CCS(C)(=O)=O)CC3)ncc2Cl)c(C)c1
[1]
  Population Apoptotic (%): 36% and 31%
  Population Fragmented Nuclei (%): 9% and 22%
  Population Healthy Nuclei (%): 71% and 36%
  Population Hoechst High Intensity Objects (%): 1% and 9%
  Population Membrane Permeable-Phenotype (%): 0% and 7%
  Population Mitochondria Different-Phenotype (%): 7% and 10%
  Population Mitotic Cells (%): 63% and 68%
  Population Normal (%): 98% and 90%
  Population Pyknosed Nuclei (%): 19% and 41%
  Population Tubulin-Different-Phenotype (%): 20% and 50%
  Total Cell Count: 99 and 85
[2]
  Population Apoptotic (%): 40% and 26%
  Population Fragmented Nuclei (%): 13% and 21%
  Population Healthy Nuclei (%): 71% and 63%
  Population Hoechst High Intensity Objects (%): 4% and 1%
  Population Membrane Permeable-Phenotype (%): 1%
  Population Mitochondria Different-Phenotype (%): 2%
  Population Mitotic Cells (%): 60% and 73%
  Population Normal (%): 95% and 98%
  Population Pyknosed Nuclei (%): 14% and 15%
  Population Tubulin-Different-Phenotype (%): 24% and 37%
  Total Cell Count: 142 and 121
[3]
  Population Apoptotic (%): 54% and 47%
  Population Healthy Nuclei (%): 76% and 38%
  Population Hoechst High Intensity Objects (%): 6% and 10%
  Population Membrane Permeable-Phenotype (%): 2% and 3%
  Population Mitochondria Different-Phenotype (%): 4% and 0%
  Population Mitotic Cells (%): 45% and 52%
  Population Normal (%): 93% and 89%
  Population Pyknosed Nuclei (%): 12% and 25%
  Population Tubulin-Different-Phenotype (%): 30% and 61%
  Total Cell Count: 97 and 91
[4]
  Population Apoptotic (%): 46% and 42%
  Population Fragmented Nuclei (%): 10% and 19%
  Population Healthy Nuclei (%): 79% and 67%
  Population Hoechst High Intensity Objects (%): 0% and 4%
  Population Membrane Permeable-Phenotype (%): 2%
  Population Mitochondria Different-Phenotype (%): 6% and 9%
  Population Mitotic Cells (%): 53% and 57%
  Population Normal (%): 99% and 95%
  Population Pyknosed Nuclei (%): 9% and 12%
  Population Tubulin-Different-Phenotype (%): 28% and 38%
  Total Cell Count: 135 and 116
[5]
  Population Apoptotic (%): 69% and 36%
  Population Fragmented Nuclei (%): 19% and 40%
  Population Healthy Nuclei (%): 58% and 47%
  Population Hoechst High Intensity Objects (%): 2% and 5%
  Population Membrane Permeable-Phenotype (%): 0% and 12%
  Population Mitochondria Different-Phenotype (%): 1% and 9%
  Population Mitotic Cells (%): 30% and 63%
  Population Normal (%): 97% and 94%
  Population Pyknosed Nuclei (%): 21% and 12%
  Population Tubulin-Different-Phenotype (%): 33% and 70%
  Total Cell Count: 109 and 92
[6]
  Population Apoptotic (%): 50% and 75%
  Population Fragmented Nuclei (%): 21% and 29%
  Population Healthy Nuclei (%): 69% and 61%
  Population Hoechst High Intensity Objects (%): 2% and 3%
  Population Membrane Permeable-Phenotype (%): 0% and 2%
  Population Mitochondria Different-Phenotype (%): 7% and 5%
  Population Mitotic Cells (%): 50% and 25%
  Population Normal (%): 97% and 96%
  Population Pyknosed Nuclei (%): 8% and 9%
  Population Tubulin-Different-Phenotype (%): 33%
  Total Cell Count: 141 and 131

## O=C(O)C(F)(F)F.O=C1NC(=O)/C(=C/c2c[nH]c(=O)c(-c3ccc(N4CCNCC4)nc3)c2)S1
[1]
  Population Apoptotic (%): 11.76% and 21.95%
  Population Fragmented Nuclei (%): 12.02% and 8.21%
  Population Healthy Nuclei (%): 60.11% and 70.77%
  Population Hoechst High Intensity Objects (%): 0%
  Population Membrane Permeable-Phenotype (%): 3.64% and 0%
  Population Mitochondria Different-Phenotype (%): 8.18% and 7.25%
  Population Mitotic Cells (%): 88.24% and 78.05%
  Population Normal (%): 100%
  Population Pyknosed Nuclei (%): 27.87% and 21.03%
  Population Tubulin-Different-Phenotype (%): 8.18% and 12.32%
  Total Cell Count: 183 and 195
[2]
  Population Apoptotic (%): 13.51% and 16.13%
  Population Healthy Nuclei (%): 62.9% and 80.28%
  Population Hoechst High Intensity Objects (%): 0%
  Population Membrane Permeable-Phenotype (%): 5.98% and 3.51%
  Population Mitochondria Different-Phenotype (%): 4.27% and 11.7%
  Population Mitotic Cells (%): 86.49% and 83.87%
  Population Normal (%): 100%
  Population Pyknosed Nuclei (%): 19.89% and 14.55%
  Total Cell Count: 186 and 213
[3]
  Population Apoptotic (%): 10.42% and 17.86%
  Population Fragmented Nuclei (%): 12.43% and 7.25%
  Population Healthy Nuclei (%): 61.62% and 78.24%
  Population Hoechst High Intensity Objects (%): 0%
  Population Membrane Permeable-Phenotype (%): 4.39% and 3.97%
  Population Mitochondria Different-Phenotype (%): 4.39% and 9.27%
  Population Mitotic Cells (%): 89.58% and 82.14%
  Population Normal (%): 100%
  Population Pyknosed Nuclei (%): 25.95% and 14.51%
  Population Tubulin-Different-Phenotype (%): 10.53% and 16.56%
  Total Cell Count: 185 and 193
[4]
  Population Apoptotic (%): 24.24% and 20.59%
  Population Fragmented Nuclei (%): 13.83% and 5.22%
  Population Healthy Nuclei (%): 68.62% and 80%
  Population Hoechst High Intensity Objects (%): 0%
  Population Membrane Permeable-Phenotype (%): 3.88% and 1.09%
  Population Mitochondria Different-Phenotype (%): 4.65% and 6.52%
  Population Mitotic Cells (%): 75.76% and 79.41%
  Population Normal (%): 100%
  Population Pyknosed Nuclei (%): 17.55% and 14.78%
  Population Tubulin-Different-Phenotype (%): 10.85% and 20.11%
  Total Cell Count: 188 and 230
[5]
  Population Apoptotic (%): 26.32% and 27.27%
  Population Fragmented Nuclei (%): 10.5% and 6.53%
  Population Healthy Nuclei (%): 81.51% and 87.94%
  Population Hoechst High Intensity Objects (%): 0%
  Population Membrane Permeable-Phenotype (%): 1.03% and 1.71%
  Population Mitochondria Different-Phenotype (%): 8.76% and 5.71%
  Population Mitotic Cells (%): 73.68% and 72.73%
  Population Normal (%): 100%
  Population Pyknosed Nuclei (%): 7.98% and 5.53%
  Population Tubulin-Different-Phenotype (%): 6.7% and 18.86%
  Total Cell Count: 238 and 199
[6]
  Population Apoptotic (%): 50% and 55.56%
  Population Fragmented Nuclei (%): 7.94% and 3.6%
  Population Healthy Nuclei (%): 88.89% and 92.34%
  Population Hoechst High Intensity Objects (%): 0%
  Population Membrane Permeable-Phenotype (%): 1.19% and 1.46%
  Population Mitotic Cells (%): 50% and 44.44%
  Population Normal (%): 100%
  Population Pyknosed Nuclei (%): 3.17% and 4.05%
  Total Cell Count: 189 and 222

## O=C1NC(NC23CC4CC(CC(C4)C2)C3)=N/C1=C\c1ccc2ncsc2c1
[1]
  Population Apoptotic (%): 51.97% and 44.44%
  Population Fragmented Nuclei (%): 23.55% and 19.79%
  Population Healthy Nuclei (%): 57.53% and 66.62%
  Population Hoechst High Intensity Objects (%): 0%
  Population Membrane Permeable-Phenotype (%): 1.3% and 2.27%
  Population Mitochondria Different-Phenotype (%): 3.63% and 2.49%
  Population Mitotic Cells (%): 48.03% and 55.56%
  Population Normal (%): 100%
  Population Pyknosed Nuclei (%): 18.93% and 13.6%
  Population Tubulin-Different-Phenotype (%): 8.81% and 11.79%
  Total Cell Count: 671 and 662
[2]
  Population Apoptotic (%): 45.21% and 45.31%
  Population Fragmented Nuclei (%): 36.23% and 36.1%
  Population Healthy Nuclei (%): 32.66% and 30.01%
  Population Hoechst High Intensity Objects (%): 28.04% and 33.79%
  Population Membrane Permeable-Phenotype (%): 0.36% and 0.46%
  Population Mitochondria Different-Phenotype (%): 0%
  Population Mitotic Cells (%): 54.79% and 54.69%
  Population Normal (%): 71.96% and 66.21%
  Population Pyknosed Nuclei (%): 31.11% and 33.89%
  Population Tubulin-Different-Phenotype (%): 0.73% and 7.37%
  Total Cell Count: 1166 and 1092
[3]
  Population Apoptotic (%): 49.15% and 52.44%
  Population Fragmented Nuclei (%): 25.03% and 19.5%
  Population Healthy Nuclei (%): 59% and 67.8%
  Population Hoechst High Intensity Objects (%): 0% and 0.15%
  Population Membrane Permeable-Phenotype (%): 2.52% and 1.37%
  Population Mitochondria Different-Phenotype (%): 0.92% and 0.91%
  Population Mitotic Cells (%): 50.85% and 47.56%
  Population Normal (%): 100% and 99.85%
  Population Pyknosed Nuclei (%): 15.97% and 12.69%
  Population Tubulin-Different-Phenotype (%): 12.84% and 17.12%
  Total Cell Count: 739 and 647
[4]
  Population Apoptotic (%): 48.2% and 49.02%
  Population Fragmented Nuclei (%): 28.62% and 33.38%
  Population Healthy Nuclei (%): 37.8% and 32.44%
  Population Hoechst High Intensity Objects (%): 27.11% and 32.18%
  Population Membrane Permeable-Phenotype (%): 0.64% and 0.41%
  Population Mitochondria Different-Phenotype (%): 0.32% and 0%
  Population Mitotic Cells (%): 51.8% and 50.98%
  Population Normal (%): 72.89% and 67.82%
  Population Pyknosed Nuclei (%): 33.57% and 34.18%
  Population Tubulin-Different-Phenotype (%): 1.6% and 2.89%
  Total Cell Count: 1136 and 1100
[5]
  Population Apoptotic (%): 58.9% and 52.22%
  Population Fragmented Nuclei (%): 13.24% and 13.94%
  Population Healthy Nuclei (%): 69.8% and 71.47%
  Population Hoechst High Intensity Objects (%): 0%
  Population Membrane Permeable-Phenotype (%): 1.5% and 2.72%
  Population Mitochondria Different-Phenotype (%): 1.5% and 0.91%
  Population Mitotic Cells (%): 41.1% and 47.78%
  Population Normal (%): 100%
  Population Pyknosed Nuclei (%): 16.96% and 14.59%
  Population Tubulin-Different-Phenotype (%): 20.97% and 31.75%
  Total Cell Count: 861 and 617
[6]
  Population Apoptotic (%): 50.75% and 49.7%
  Population Fragmented Nuclei (%): 29.22% and 30.74%
  Population Healthy Nuclei (%): 35.44% and 26.72%
  Population Hoechst High Intensity Objects (%): 25.71% and 37.77%
  Population Membrane Permeable-Phenotype (%): 0.6% and 0.49%
  Population Mitochondria Different-Phenotype (%): 0.6% and 0%
  Population Mitotic Cells (%): 49.25% and 50.3%
  Population Normal (%): 74.29% and 62.23%
  Population Pyknosed Nuclei (%): 35.34% and 42.54%
  Population Tubulin-Different-Phenotype (%): 1.19% and 2.91%
  Total Cell Count: 1276 and 1239
